Experimental findings from ChEMBL document CHEMBL1122989, “Quantitative structure-activity relationships in cytokinin agonistic and antagonistic pyrido[2,3-d]pyrimidine derivatives: insights into receptor topology” (J Med Chem, 1985) are described below.

The first test deals with Nicotiana tabacum. Briefly: Effective concentration required for cytokinin activity for producing maximum response of callus yield. Format: functional.
Details: not given
In short, it runs like this: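 Callus growth assay run without kinetin, with test compounds at several concentrations in basal medium. Medium adjusted to pH 5.6 with 1 N NaOH and autoclaved at 1.0 kg/cm2 for 15 min. Callus yield was the read-out.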
`CSc1nc(Nc2ccc(I)cc2)c2cccnc2n1` came in with an E50 of 2.21 µM.

`CSc1nc(Nc2ccc(C(=O)O)cc2)c2cccnc2n1`: the E50 was 12.5 µM. Take `CSc1nc(Nc2cccc(F)c2)c2cccnc2n1`: the E50 was found to be 3.39 µM. Compound `CSc1nc(Nc2cccc(Br)c2)c2cccnc2n1` displayed an E50 of 2.38 µM.

In the case of `CSc1nc(Nc2cc(C)cc(C)c2)c2cccnc2n1`, the E50 was found to be 2.82 µM. On the same count and under the same terms, next, `CSc1nc(Nc2cc(C)ccc2C)c2cccnc2n1`: 0.96 µM. The same measure, in the same setting: as for `CSc1nc(Nc2ccc(Cl)cc2Cl)c2cccnc2n1`, the figure is 0.95 µM; as for `CSc1nc(Nc2cccc(I)c2)c2cccnc2n1`, 5.2 µM; as for `CSc1nc(Nc2ccc(C)c(C)c2)c2cccnc2n1`, 0.92 µM. The same measure, in the same setting: as for `CSc1nc(Nc2ccccc2C)c2cccnc2n1`, the figure is 3.59 µM; as for `CCc1cccc(Nc2nc(SC)nc3ncccc23)c1`, 1.91 µM; as for `CSc1nc(Nc2cc(Cl)cc(Cl)c2)c2cccnc2n1`, 0.84 µM. In the case of `CSc1nc(Nc2cccc(C)c2)c2cccnc2n1`, the E50 turned out to be 1.58 µM.

In turn, `CSc1nc(Nc2cccc(C#N)c2)c2cccnc2n1` gave an E50 of 2.15 µM. `CSc1nc(Nc2cccc(O)c2)c2cccnc2n1`: the E50 was determined as 5.44 µM.

Test system in the next test: not listed separately
In words: Anticytokinin activity was evaluated by 50% of the callus growth on the medium with kinetin but without anti-cytokinin. As to conditions: read-out: I50. Format: functional, Nicotiana tabacum. In short, it runs like this: (§1)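 Test compounds at several concentrations in basal medium containing kinetin; medium adjusted to pH 5.6 with 1 N NaOH and autoclaved at 1.0 kg/cm2 for 15 min. Callus growth was the read-out. I50 (µM) is the concentration giving 50% of the callus growth seen on kinetin medium without anticytokinin.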
Take `CSc1nc(NCC(C)C)c2cccnc2n1`: the IC50 was 0.54 µM.

Consider `CCCCCCCNc1nc(SC)nc2ncccc12`, for which the IC50 was 4.07 µM. Still for that read-out and setting: as for `CNc1nc(SC)nc2ncccc12`, the figure is 2.92 µM. Same read-out and setting: next, `CCc1ccc(Nc2nc(SC)nc3ncccc23)cc1`: 7.15 µM. Turning to `CCOCCNc1nc(SC)nc2ncccc12`, the IC50 was 7.59 µM. Consider `CSc1nc(Nc2ccccc2)c2cccnc2n1`, for which the IC50 worked out at 15.8 µM. For the compound `COc1ccc(Nc2nc(SC)nc3ncccc23)cc1`, the IC50 amounted to 9.42 µM. For the compound `CSc1nc(Nc2cccc(C(=O)O)c2)c2cccnc2n1`, the IC50 was determined as 9.2 µM. Still for that read-out and setting: as for `CCCCCCNc1nc(SC)nc2ncccc12`, the figure is 3.33 µM.

`CCOc1ccc(Nc2nc(SC)nc3ncccc23)cc1`: the IC50 turned out to be 5.42 µM. On the same count and under the same terms, as for `CSc1nc(NC2CCC2)c2cccnc2n1`, the figure is 0.72 µM; as for `CSc1nc(Nc2cccc(C(C)=O)c2)c2cccnc2n1`, 13.2 µM.

For the compound `CCC(C)Nc1nc(SC)nc2ncccc12` (stereo unspecified), the IC50 is 0.86 µM. Same read-out and setting: as for `C=CCNc1nc(SC)nc2ncccc12`, the figure is 0.4 µM.

For the compound `CCCNc1nc(SC)nc2ncccc12`, the IC50 turned out to be 0.27 µM. Still for that read-out and setting: next, `CSc1nc(NC2CCCC2)c2cccnc2n1`: 0.49 µM. On the same count and under the same terms, as for `CSc1nc(NCc2ccccc2)c2cccnc2n1`, the figure is 25.2 µM; as for `CCCCCNc1nc(SC)nc2ncccc12`, 0.65 µM. Same read-out and setting: as for `CCCCNc1nc(SC)nc2ncccc12`, the figure is 0.27 µM.

In the case of `CSc1nc(Nc2ccc(C(C)=O)cc2)c2cccnc2n1`, the IC50 was found to be 8.96 µM. As for `CSc1nc(Nc2ccc(C#N)cc2)c2cccnc2n1`, the IC50 is 7.56 µM.

Turning to `CSc1nc(Nc2cccc([N+](=O)[O-])c2)c2cccnc2n1`, the IC50 was 3.55 µM. On the same count and under the same terms, as for `CCCCC(CC)CNc1nc(SC)nc2ncccc12` (stereo unspecified), the figure is 15.8 µM; as for `CSc1nc(Nc2ccc(Br)cc2)c2cccnc2n1`, 5.75 µM; as for `CSc1nc(NC2CCCCC2)c2cccnc2n1`, 5.65 µM. The same measure, in the same setting: as for `COCCNc1nc(SC)nc2ncccc12`, the figure is 2.53 µM; as for `CCC(CC)Nc1nc(SC)nc2ncccc12`, 2.72 µM.

As to `CSc1nc(NC2CC2)c2cccnc2n1`, the IC50 was determined as 4.9 µM. On the same count and under the same terms, next, `CSc1nc(Nc2ccc(F)cc2)c2cccnc2n1`: 2.62 µM; `CSc1nc(Nc2ccc(Cl)cc2)c2cccnc2n1`: 8.51 µM.

Test system in another test: not listed separately
In words: Anticytokinin activity was evaluated by 50% of the callus growth on the medium with kinetin but without anti-cytokinin; Insoluble. The format is functional, Nicotiana tabacum.
Details: not given
In outline:
as §1
On to `CSc1nc(Nc2ccc([N+](=O)[O-])cc2)c2cccnc2n1`, for which the I50 entry is “Insoluble”.
